# Experimental data gathered from unrelated publications.
# Lines come from different studies, so protocols differ.
# Observed: metabolic stability
# Species: human
SMILES,test system,conditions,half-life [min]
O=S(=O)(Nc1cccc(-c2nnn[nH]2)c1)c1ccc(Cl)c2nonc12,liver microsomes,,200
CC(C)NCC(O)COc1cccc2ccccc12 (stereo not shown),liver microsomes,"1 µM, pH 7.4",58.6
COc1ccc(-c2ocnc2C(=O)NCCCn2cncn2)cc1Cl,liver microsomes,,78.7
CO[C@@H](C[C@H]1C(C)=CC[C@@H]2[C@]3(C)C[C@H](O[C@@H]4O[C@@H](C)[C@H](OC(=O)c5cccc(O)c5)[C@@H](O[C@@H]5O[C@H](CO)[C@@H](O)[C@H](O)[C@H]5NC(C)=O)[C@H]4O)[C@@H](O)C(C)(C)[C@H]3CC[C@]21C)[C@H](N)C(=O)O.O=C(O)C(F)(F)F,hepatocytes,1 µM,> 360
COc1ccc2nc3cc(Cl)ccc3c(Nc3cc(CN4CCCC4)c(O)c(CN4CCCC4)c3)c2n1,hepatocytes,1 µM,468
NCc1ccccc1,hepatocytes,5 µM,76.3
CCNc1nc2c(c(N3CC(=O)Nc4cc(OC)ccc43)n1)CCC2,liver microsomes,,16.7
O=C(CC1Cc2ccccc2C1)N[C@H](CN1CCCC1)[C@H](O)c1ccc(OC(F)(F)F)cc1,liver microsomes,"1 µM, pH 7.4",84
CN1CCN(C(c2ccccc2)c2ccc(Cl)cc2)CC1 (racemic),liver microsomes,,> 100
Cc1cccc(-n2ncc(Br)c(Br)c2=O)c1,liver microsomes,,7.1
CCOC(=O)NS(=O)(=O)c1sc(CC(C)C)cc1-c1ccc2c(c1)CN(C)C(=O)C2,liver microsomes,"1 µM, pH 7.4",7.8
O=C(OC(C(F)(F)F)C(F)(F)F)N1CCc2ccccc2C1,liver microsomes,,21
O=S(=O)(Nc1cccc(-c2nnn[nH]2)c1)c1cc(Cl)c(Cl)cc1Cl,liver microsomes,,88
O=C(c1ccc(F)cc1)C1CCN(CCn2c(=O)[nH]c3ccccc3c2=O)CC1,liver microsomes,,38.8
CCN(CC)S(=O)(=O)c1ccc(S(=O)(=O)N2CCC[C@@H](C(=O)N3CCC(F)(F)CC3)C2)cc1,liver microsomes,1.05 µM,2.7
CCOC(=O)NS(=O)(=O)c1sc(CC(C)C)cc1-c1ccc2c(c1)CN(C(=O)OCC)C2,liver microsomes,"1 µM, pH 7.4",2.3
CC(C)(C)C[C@@H]1N[C@@H](C(=O)N[C@H]2C[C@@](C)(O)C2)[C@H](c2cccc(Cl)c2F)[C@]12C(=O)Nc1cc(Cl)ccc12,liver microsomes,,> 60
CC[C@@H]1C=CC(=O)O[C@@H]1C[C@@H](O)[C@H](C)[C@H](O)[C@@H](C)Cc1ccc(F)cc1,liver microsomes,,< 7.7
O=C(N[C@H](Cc1c[nH]c2ccccc12)C(=O)Nc1ccncc1)c1ccc(-c2cccc(F)c2)cc1F,liver microsomes,,18
C/C=C/C[C@H](C)[C@@H](OC)[C@@H](C)[C@H](O)C[C@H]1OC(=O)C=C[C@H]1CC,liver microsomes,,< 7
CCCCOC(=O)NS(=O)(=O)c1sc(CC(C)C)cc1-c1cccc2c1CN(C(C)=O)C2,liver microsomes,"1 µM, pH 7.4",15
CCS(=O)(=O)Nc1ccc(OCCOCCOCCOCCOc2ccc(NS(=O)(=O)CC)cc2-c2cn(C)c(=O)c3ccccc23)c(-c2cn(C)c(=O)c3ccccc23)c1,liver microsomes,,< 2.3
CC(C)(C)c1ccc(O)c(CN(Cc2cc(C(C)(C)C)ccc2O)C2CCC(NC(N)=O)CC2)c1 (stereo not shown),liver microsomes,"1 µM, pH 7.4",39.8
CC[C@@H]1C=CC(=O)O[C@@H]1C[C@@H](OC)[C@H](C)[C@H](OC)[C@@H](C)Cc1ccc(F)cc1,liver microsomes,,< 2.3
O=C1CCN(C(=O)Nc2ccc(F)c(Cl)c2)[C@H]2CCCC[C@@H]12 (relative stereo),liver microsomes,,> 56
O=C(N[C@H](Cc1c[nH]c2ccccc12)C(=O)Nc1ccncc1)c1ccc(-c2ccc(F)c(F)c2)cc1F,liver microsomes,,18
CCOC(=O)NS(=O)(=O)c1sc(CC(C)C)cc1-c1ccc2c(c1)CN(C(C)=O)C2,liver microsomes,"1 µM, pH 7.4",7.8
COc1ccc([C@@H]2Sc3ccccc3N(CCN(C)C)C(=O)[C@@H]2OC(C)=O)cc1,hepatocytes,1 µM,91.8
